The values that follow come from ChEMBL document CHEMBL3085708, “Identification and profiling of 3,5-dimethyl-isoxazole-4-carboxylic acid [2-methyl-4-((2S,3'S)-2-methyl-[1,3']bipyrrolidinyl-1'-yl)phenyl] amide as histamine H(3) receptor antagonist for the treatment of depression” (Bioorg Med Chem Lett, 2013).

The nature of series [1]: Therapeutic index, ratio for toxicity in mouse to ratio for antidepression-like activity in rat. The conditions noted are these: in vivo, read-out: TI.
Series [2] has as its target T1, Voltage-gated inwardly rectifying potassium channel KCNH2 (Canis lupus familiaris, UniProt Q9TSZ3).
T1 sequence (Q9TSZ3 whole entry): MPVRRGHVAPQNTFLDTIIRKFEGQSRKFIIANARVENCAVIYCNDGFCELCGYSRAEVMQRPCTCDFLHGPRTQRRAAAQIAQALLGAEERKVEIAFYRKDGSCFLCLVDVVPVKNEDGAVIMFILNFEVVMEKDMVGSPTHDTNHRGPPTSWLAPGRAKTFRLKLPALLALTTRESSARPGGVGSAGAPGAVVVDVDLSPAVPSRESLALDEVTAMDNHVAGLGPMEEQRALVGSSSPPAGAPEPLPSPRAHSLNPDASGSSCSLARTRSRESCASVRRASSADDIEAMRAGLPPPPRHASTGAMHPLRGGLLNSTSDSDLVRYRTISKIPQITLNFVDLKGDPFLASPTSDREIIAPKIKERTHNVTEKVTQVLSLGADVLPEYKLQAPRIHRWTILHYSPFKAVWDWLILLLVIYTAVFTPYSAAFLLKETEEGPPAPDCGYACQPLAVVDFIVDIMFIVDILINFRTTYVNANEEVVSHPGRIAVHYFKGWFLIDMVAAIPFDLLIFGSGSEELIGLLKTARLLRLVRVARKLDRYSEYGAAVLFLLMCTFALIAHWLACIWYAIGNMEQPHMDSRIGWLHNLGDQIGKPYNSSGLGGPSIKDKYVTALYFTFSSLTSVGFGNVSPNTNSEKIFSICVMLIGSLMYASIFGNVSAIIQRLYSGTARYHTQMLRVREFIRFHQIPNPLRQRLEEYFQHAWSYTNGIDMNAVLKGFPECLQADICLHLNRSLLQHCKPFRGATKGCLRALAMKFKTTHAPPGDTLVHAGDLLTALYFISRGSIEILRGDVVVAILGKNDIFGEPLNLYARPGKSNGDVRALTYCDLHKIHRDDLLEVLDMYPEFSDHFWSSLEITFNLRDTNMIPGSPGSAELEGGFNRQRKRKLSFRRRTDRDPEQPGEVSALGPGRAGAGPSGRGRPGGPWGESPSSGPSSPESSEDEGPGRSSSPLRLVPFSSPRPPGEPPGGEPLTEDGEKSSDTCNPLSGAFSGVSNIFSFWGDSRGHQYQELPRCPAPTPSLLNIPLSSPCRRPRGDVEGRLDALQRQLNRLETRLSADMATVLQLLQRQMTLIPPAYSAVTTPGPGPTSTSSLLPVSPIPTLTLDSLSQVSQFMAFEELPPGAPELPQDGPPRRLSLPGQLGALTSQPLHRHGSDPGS
Put plainly: Inhibition of canine ERG current transfected in CHO cells by patch clamp assay. It is filed as cell-based. Summed up: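 Whole-cell patch clamp on CHO cells stably transfected with the canine ERG gene; cERG current IC50 from n = 4.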

Series [3] in a line: AUC (0 to infinity) in OF1 mouse plasma at 10 mg/kg, po. It counts as ADME, organism-based. More on the design: time infinity, dose 10 mg/kg, route oral. Summed up: (§1)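 Single-dose PK; male OF1 mice and male Sprague-Dawley rats, 2 mg/kg iv and 10 mg/kg po. Mouse vehicles: iv 50% 1-methyl-2-pyrrolidinone in saline (1.0 mg/mL); po 5% DMSO/0.5% MC/0.2% Tween80 (1.0 mg/mL). Rat vehicles: iv saline (0.5 mg/mL); po 0.5% MC/0.2% Tween80 (1.0 mg/mL). Plasma and brain exposure read as AUC0-∞ and t1/2.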

For series [4], the system named is Mus musculus. Put plainly: Toxicity in mouse assessed as effect on autonomic activity at 10 to 30 mg/kg, po by Irwin test. It is filed as organism-based. The arrangement: dose 10-30 mg/kg, route oral. The conditions noted are these: in vivo. The method, boiled down: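 Irwin exploratory general behaviour study in male mice; single oral doses of 0, 10 and 30 mg/kg; behavioural, neurologic and autonomic effects observed.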

The subject of series [5] is Mus musculus. Kind of series: Toxicity in mouse assessed as appearance of tremor at 100 mg/kg, po. It counts as organism-based. More on the design: dose 100 mg/kg, route oral. The conditions noted are these: in vivo. Summed up:
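Acute oral group toxicity in mice: behavioural side effects scored (social interaction, motility, preconvulsant signs, convulsions, tremor) after single po doses of 30 and 100 mg/kg.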

The target of series [6] is Voltage-gated inwardly rectifying potassium channel KCNH2 (Homo sapiens, UniProt Q12809). Put plainly: Inhibition of human ERG current transfected in CHO cells by patch clamp assay. It is filed as cell-based. Summed up:
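Whole-cell patch clamp on CHO cells, hERG current; IC50 from n = 4.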

The nature of series [7]: Mutagenic activity in micronucleus (unknown origin) at 5 to 950 ug/mL in absence of human liver microsomes. It is filed as toxicity. Summed up:
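In vitro micronucleus test; concentrations 5 to 950 µg/mL, run with and without metabolic activation by human liver microsomes.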
On the technique in general: Microsomes from liver hold many membrane-bound enzymes, among them those of drug oxidation.

The nature of series [8]: Elimination half life in OF1 mouse plasma at 2 mg/kg, iv. It is filed as ADME, organism-based. More on the design: dose 2 mg/kg, route intravenous. The conditions noted are these: read-out: beta t1/2 (converted). The method, boiled down:
as §1

In the next series the test system is Rattus norvegicus. Kind of series: Antidepression-like activity in po dosed rat assessed as decrease in immobility time by forced swimming test. It is filed as functional. Summed up: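 Rat forced-swim test, immobility time as read-out. Test agent given po in MC/0.6% + H2O at 1, 3 and 10 mg/kg; imipramine reference at 60 mg/kg po.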
Series [9] in a line: AUC (0 to infinity) in Sprague-Dawley rat plasma at 10 mg/kg, po. The arrangement: time infinity, dose 10 mg/kg, route oral. It is filed as ADME, organism-based. The method, boiled down: as §1
Series [10] in a line: Drug metabolism in macaque plasma at 100 ng/ml after 4 hrs. It is filed as ADME, cell-free. The conditions noted are these: macaca, read-out: Drug metabolism. The method, boiled down:
(§2)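 Compound spiked into blank plasma of human, mouse, rat, rabbit, macaque and dog at 100 ng/ml, then incubated in a 37 °C water bath for up to 4 h; percent metabolized reported.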

Series [11] in a line: Inhibition of cytochrome P450 (unknown origin) by mechanism-based assay. It is filed as ADME. The conditions noted are these: human.
Series [12] can be described thus: Elimination half life in OF1 mouse brain at 2 mg/kg, iv. It is filed as ADME, organism-based. More on the design: dose 2 mg/kg, route intravenous. The conditions noted are these: read-out: beta t1/2 (converted). The method, boiled down: as §1
Series [13] in a line: Cmax in Sprague-Dawley rat plasma at 10 mg/kg, po. It counts as ADME, organism-based. More on the design: dose 10 mg/kg, route oral. The method, boiled down: (§3)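 Oral PK at 10 mg/kg po in male OF1 mice (vehicle 5% DMSO/0.5% MC/0.2% Tween80, 1.0 mg/mL) and male Sprague-Dawley rats (vehicle 0.5% MC/0.2% Tween80, 1.0 mg/mL). Cmax and tmax taken from plasma and brain concentration–time profiles.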

Series [14] is described as follows: Solubility of the compound in form of crystalline free base in gastrointestinal tract simulated media. It counts as physicochemical.
Series [15] in a line: Drug metabolism in mouse liver microsomes. The conditions noted are these: read-out: Drug metabolism. It counts as ADME, Microsome.
The test system of a further series is Salmonella typhimurium. Put plainly: Genotoxicity in Salmonella typhimurium at 3 to 1000 ug/mL by Ames-2 test. It is filed as toxicity, organism-based. The conditions noted are these: salmonella enterica subsp. enterica serovar typhimurium. Summed up: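 Ames II bacterial mutagenicity test over 3 to 1000 µg/mL.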
Series [16] can be described thus: Toxicity in guinea pig heart assessed as decrease in ventricular contraction at 30 uM relative to control. It is filed as tissue-based, Cavia porcellus, Cardiac ventricle.
Series [17] in a line: Cmax in OF1 mouse brain at 10 mg/kg, po. It is filed as ADME, organism-based. The arrangement: dose 10 mg/kg, route oral. The method, boiled down: as §3
Series [18] can be described thus: Cmax in Sprague-Dawley rat brain at 10 mg/kg, po. It counts as ADME, organism-based. The arrangement: dose 10 mg/kg, route oral. The method, boiled down: as §3
Series [19] can be described thus: Ratio of AUC (0 to infinity) in brain to plasma in Sprague-Dawley rat at 2 mg/kg, iv. The conditions noted are these: brain and plasma, read-out: Ratio AUC. More on the design: dose 2 mg/kg, route intravenous. It counts as ADME, organism-based.
A short description of series [20]: Drug metabolism in dog plasma at 100 ng/ml after 4 hrs. It counts as ADME, cell-free, Canis lupus familiaris. The conditions noted are these: read-out: Drug metabolism. The method, boiled down:
as §2

The nature of series [21]: Toxicity in po dosed mouse. The conditions noted are these: in vivo.

The IC50 is the concentration needed to halve the response being measured. A word on the AUC(0-inf): it is total exposure, with the tail of the curve extrapolated. The Cmax is the peak of the concentration-time curve. A word on the solubility: it is the dissolved amount per volume that the medium holds. One may read the inhibition as the drop in the measured response relative to a control, in per cent.

Chain of Voltage-gated inwardly rectifying potassium channel KCNH2 (Homo sapiens, UniProt Q12809) (Q12809 whole entry): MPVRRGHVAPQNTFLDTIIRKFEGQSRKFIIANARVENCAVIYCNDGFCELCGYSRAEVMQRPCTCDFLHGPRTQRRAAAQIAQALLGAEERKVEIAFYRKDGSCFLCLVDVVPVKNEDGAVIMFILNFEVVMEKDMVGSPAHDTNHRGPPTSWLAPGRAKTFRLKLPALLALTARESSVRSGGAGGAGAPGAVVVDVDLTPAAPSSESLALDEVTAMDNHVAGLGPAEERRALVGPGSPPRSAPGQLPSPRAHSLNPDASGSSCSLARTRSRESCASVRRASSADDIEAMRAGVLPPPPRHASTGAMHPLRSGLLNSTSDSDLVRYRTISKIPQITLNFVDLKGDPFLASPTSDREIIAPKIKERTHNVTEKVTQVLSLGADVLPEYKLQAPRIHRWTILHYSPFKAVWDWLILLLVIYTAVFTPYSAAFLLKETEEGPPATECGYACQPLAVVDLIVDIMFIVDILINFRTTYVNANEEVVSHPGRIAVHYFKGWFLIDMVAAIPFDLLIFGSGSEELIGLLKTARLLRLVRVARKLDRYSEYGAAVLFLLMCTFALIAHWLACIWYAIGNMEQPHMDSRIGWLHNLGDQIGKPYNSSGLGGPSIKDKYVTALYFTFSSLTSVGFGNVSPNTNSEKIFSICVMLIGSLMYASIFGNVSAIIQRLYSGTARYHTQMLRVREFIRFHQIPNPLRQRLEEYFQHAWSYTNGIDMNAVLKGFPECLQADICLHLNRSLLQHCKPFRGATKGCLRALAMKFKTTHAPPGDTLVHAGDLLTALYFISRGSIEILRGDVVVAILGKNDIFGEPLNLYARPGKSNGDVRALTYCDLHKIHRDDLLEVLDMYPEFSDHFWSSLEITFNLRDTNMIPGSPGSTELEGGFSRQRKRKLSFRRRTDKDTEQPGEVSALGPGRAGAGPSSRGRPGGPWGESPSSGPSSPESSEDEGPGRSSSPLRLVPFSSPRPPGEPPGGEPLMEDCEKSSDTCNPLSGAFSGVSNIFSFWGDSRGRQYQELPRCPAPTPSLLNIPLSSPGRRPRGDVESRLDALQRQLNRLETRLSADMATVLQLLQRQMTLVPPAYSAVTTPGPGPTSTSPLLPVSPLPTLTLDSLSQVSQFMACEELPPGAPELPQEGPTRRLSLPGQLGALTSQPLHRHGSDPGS

`Cc1cc(N2CC[C@H](N3CCC[C@@H]3C)C2)ccc1NC(=O)c1c(C)noc1C`: in series [1], the selectivity ratio amounted to 3. The IC50 was determined as 44 µM in series [2] and 37 µM in series [6]. Also, the AUC(0-inf) in series [3] is 1900 ng·h/mL; in [9], 3150 ng·h/mL. The Activity entry in the series on Mus musculus [4] is “Non-toxic”; with Mus musculus [5] it was “Toxic”; in [7], “Non-toxic”; in the series with Rattus norvegicus it was “Dose-dependent effect”; in the series with Salmonella typhimurium, “Non-toxic”. The half-life is 39 min in series [8] and 55.8 min in [12]. Moreover, the minimal effective dose in the series on Rattus norvegicus (read-out: MED) stood at 10 mg/kg. In addition, the metabolised at 4 h, 100 ng/ml in [10] and in series [20] was under 5% throughout. Further, the “inhibition (INH)” value in series [11] was “Not Active”. Further, the Cmax in series [13] turned out to be 749 ng/mL; in series [17] it was 2620 ng/mL; in [18], 599 ng/mL. Also, the solubility in series [14] was over 2000 µg/mL. Besides, the metabolised in series [15] was under 5%. Moreover, the inhibition at 30 µM in series [16] was found to be 33%. In series [19], the Kp was determined as 1.1. The compound also showed an MTD in series [21] of 30 mg/kg.
